Assays:
[1] = Cytotoxicity against mouse RAW264.7 cells assessed as reduction in cell viability at 10 uM after 24 hrs by MTT assay
[2] = biological target: T1, Nitric oxide synthase, inducible (Mus musculus) (UniProt P29477); test: Inhibition of iNOS-mediated NO production in LPS-induced mouse RAW264.7 cells at 10 uM after 24 hrs by griess method; assay type: cell-based
T1 sequence (whole entry): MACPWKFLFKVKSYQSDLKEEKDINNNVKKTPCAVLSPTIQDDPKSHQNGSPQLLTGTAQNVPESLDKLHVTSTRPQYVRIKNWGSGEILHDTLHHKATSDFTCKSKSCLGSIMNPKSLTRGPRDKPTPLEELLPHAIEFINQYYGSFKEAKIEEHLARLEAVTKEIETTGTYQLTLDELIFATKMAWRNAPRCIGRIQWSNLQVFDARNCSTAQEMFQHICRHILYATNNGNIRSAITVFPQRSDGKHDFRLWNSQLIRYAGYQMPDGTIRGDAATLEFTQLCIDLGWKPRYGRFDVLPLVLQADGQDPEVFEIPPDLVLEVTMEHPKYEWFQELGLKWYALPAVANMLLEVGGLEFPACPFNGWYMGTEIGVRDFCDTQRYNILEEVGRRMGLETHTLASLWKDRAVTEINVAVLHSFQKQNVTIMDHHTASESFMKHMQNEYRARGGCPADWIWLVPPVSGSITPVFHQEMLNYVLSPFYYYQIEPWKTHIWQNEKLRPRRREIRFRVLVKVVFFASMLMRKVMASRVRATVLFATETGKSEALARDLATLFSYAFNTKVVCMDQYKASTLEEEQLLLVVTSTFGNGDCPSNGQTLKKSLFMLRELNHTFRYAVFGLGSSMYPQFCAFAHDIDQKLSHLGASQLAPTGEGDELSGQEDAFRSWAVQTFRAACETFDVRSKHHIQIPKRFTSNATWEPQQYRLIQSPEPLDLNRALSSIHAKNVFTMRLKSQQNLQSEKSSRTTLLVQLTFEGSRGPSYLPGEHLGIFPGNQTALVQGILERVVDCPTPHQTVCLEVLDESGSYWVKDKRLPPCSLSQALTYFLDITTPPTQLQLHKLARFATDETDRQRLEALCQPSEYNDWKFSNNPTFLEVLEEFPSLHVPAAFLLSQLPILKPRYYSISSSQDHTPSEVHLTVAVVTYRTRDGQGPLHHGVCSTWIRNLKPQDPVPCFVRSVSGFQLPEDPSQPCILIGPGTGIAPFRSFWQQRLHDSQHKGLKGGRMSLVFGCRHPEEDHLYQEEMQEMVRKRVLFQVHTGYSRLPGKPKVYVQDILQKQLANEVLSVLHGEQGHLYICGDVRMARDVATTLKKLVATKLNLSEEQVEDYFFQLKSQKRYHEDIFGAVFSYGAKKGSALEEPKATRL
Method in brief: (§1)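 RAW 264.7 cells in DMEM with 10% FBS and 1% antibiotics at 37 °C, 5% CO₂, plated at 2 × 10⁵ cells/well and pre-incubated 2 h. Compound and LPS were then added together for 24 h. Medium readouts: for NO, nitrite by Griess reagent at OD 550 nm; for PGE₂, commercial ELISA.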

[3] = biological target: T2, Prostaglandin G/H synthase 2 (Mus musculus) (UniProt Q05769); test: Inhibition of COX2-mediated PGE2 production in LPS-induced mouse RAW264.7 cells at 10 uM after 24 hrs by ELISA; assay type: cell-based
T2 sequence (whole entry): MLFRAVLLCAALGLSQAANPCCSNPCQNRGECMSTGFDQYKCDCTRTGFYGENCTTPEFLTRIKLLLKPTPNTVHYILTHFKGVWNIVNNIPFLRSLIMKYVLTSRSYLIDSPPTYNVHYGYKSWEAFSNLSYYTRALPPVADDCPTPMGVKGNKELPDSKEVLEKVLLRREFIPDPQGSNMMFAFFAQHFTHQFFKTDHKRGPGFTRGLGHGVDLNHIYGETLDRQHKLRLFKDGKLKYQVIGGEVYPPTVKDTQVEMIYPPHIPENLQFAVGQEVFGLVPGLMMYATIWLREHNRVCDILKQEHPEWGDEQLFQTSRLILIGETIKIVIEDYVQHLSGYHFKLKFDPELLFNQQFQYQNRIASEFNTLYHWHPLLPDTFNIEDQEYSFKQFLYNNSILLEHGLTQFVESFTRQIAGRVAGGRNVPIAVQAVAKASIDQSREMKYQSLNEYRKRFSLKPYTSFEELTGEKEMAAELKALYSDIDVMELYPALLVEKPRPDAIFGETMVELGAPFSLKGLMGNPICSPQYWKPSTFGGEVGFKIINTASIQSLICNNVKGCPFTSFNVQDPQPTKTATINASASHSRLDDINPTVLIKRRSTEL
Method in brief: as §1

SMILES	inhibition [2]	inhibition [3]	reduction in viability at 24 h, 10 µM [1]
O=c1cc(-c2ccccc2)oc2c(-c3ccoc3)c(O)cc(O)c12	8.3%	26.7%	< 10%
O=c1cc(-c2ccccc2)oc2cc(O)cc(O)c12	8.9%	74%	
Cc1c(O)cc(O)c2c(=O)cc(-c3ccccc3)oc12	3.7%	44.3%	< 10%

Second part, led by results:

inhibition [2]	inhibition [3]	SMILES	reduction in viability at 24 h, 10 µM [1]
16.7%	48.1%	O=c1cc(-c2ccccc2)oc2c(-c3cccnc3)c(O)cc(O)c12	< 10%
7.6%	31.4%	O=c1cc(-c2ccccc2)oc2c(-c3ccsc3)c(O)cc(O)c12	< 10%
29.1%	92.4%	O=c1cc(-c2ccccc2)oc2c(-c3ccncc3)c(O)cc(O)c12	< 10%

Source: ChEMBL document CHEMBL1828608, “A chrysin analog exhibited strong inhibitory activities against both PGE2 and NO production” (Eur J Med Chem, 2011)
